According to ChEMBL document CHEMBL3085754, “Clicking 3'-azidothymidine into novel potent inhibitors of human immunodeficiency virus” (J Med Chem, 2013):
Active and inactive are the calls of the source. The calls are words filed in the database; no cut-off is given here.

Tests used:
[1] = test system: Human immunodeficiency virus 1; assay: Antiviral activity against Human immunodeficiency virus 1 3B infected in human CEM-SS cells assessed as inhibition of virus-induced cytopathic effect at 10 uM after 6 days by MTS assay relative to control; assay type: functional; conditions: 144 h
[2] = test system: Human immunodeficiency virus 1; assay: Antiviral activity against wild type Human immunodeficiency virus 1 expressing p24 infected in human HeLa P4/R5 cells up to 10 uM preincubated for 16 hrs prior to virus infection measured after 48 hrs by beta-galactosidase-based single replication cycle assay; assay type: functional, organism-based
Outline: (§1)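 P4R5 indicator cells express CD4, CXCR4, CCR5 and an HIV LTR-driven β-galactosidase reporter, and were kept in DMEM/10% FBS with puromycin. Cells were seeded at 5×10^3 per well and exposed to varying drug concentrations for 16 h. They were then inoculated with 25 ng HIV-1 p24 per well. Infection was quantified 48 h post-infection by fluorescence-based β-galactosidase detection.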

CEM-SS [3] = assay: Cytotoxicity against human CEM-SS cells assessed as cell viability at 10 uM after 6 days by MTS assay relative to control; assay type: cell-based; conditions: 144 h
[4] = test system: Human immunodeficiency virus 1; assay: Antiviral activity against NNRTI-resistant Human immunodeficiency virus 1; assay type: functional, organism-based
[5] = test system: Human immunodeficiency virus 1; assay: Antiviral activity against wild type Human immunodeficiency virus 1 expressing p24 infected in human HeLa P4/R5 cells preincubated for 16 hrs prior to virus infection measured after 48 hrs by beta-galactosidase-based single replication cycle assay; assay type: functional, organism-based; conditions: Human immunodeficiency virus 1, P4/R5; outline: as §1
[6] = test system: Human immunodeficiency virus 1; assay: Ratio of EC50 for NNRTI-resistant Human immunodeficiency virus 1 to EC50 for wild type Human immunodeficiency virus 1 expressing p24; assay type: functional
CEM-SS [7] = assay: Cytotoxicity against human CEM-SS cells assessed as cell viability after 6 days by MTS assay; assay type: cell-based; conditions: cem-ss, 144 h
[8] = test system: Human immunodeficiency virus 1; assay: Antiviral activity against Human immunodeficiency virus 1 3B infected in human CEM-SS cells assessed as inhibition of virus-induced cytopathic effect after 6 days by MTS assay; assay type: functional, organism-based; conditions: 144 h
[9] = Therapeutic index, ratio of CC50 for human CEM-SS cells to EC50 for Human immunodeficiency virus 1 3B; assay type: cell-based; conditions: read-out: Ratio CC50/EC50
[10] = target: Human immunodeficiency virus type 1 reverse transcriptase (Human immunodeficiency virus 1) (UniProt Q72547); assay: Binding affinity to HIV1 reverse transcriptase assessed as compound incorporation into DNA by primer extension assay

SMILES | inhibition at 10 µM [1] [%] | Activity (CEM-SS [3]) [%] | other results
Cc1cn([C@H]2C[C@H](n3nncc3COc3cccc4ccccc34)[C@@H](CO)O2)c(=O)[nH]c1=O | 42 | 93 | Activity [2]: inactive
Cc1cn([C@H]2C[C@H](n3nncc3-c3ccc4[nH]ccc4c3)[C@@H](CO)O2)c(=O)[nH]c1=O | 12 | 82 | 
Cc1cn([C@H]2C[C@H](n3cc(-c4ccnc5ccccc45)nn3)[C@@H](CO)O2)c(=O)[nH]c1=O | 44 | 100 | 
Cc1cn([C@H]2C[C@H](n3cc(CO)nn3)[C@@H](CO)O2)c(=O)[nH]c1=O | 5 | 100 | 
Cc1cn([C@H]2C[C@H](n3cc(-c4cc5ccccc5c5ccccc45)nn3)[C@@H](CO)O2)c(=O)[nH]c1=O | 42 | 100 | EC50 [4]: 1000 nM; EC50 [5]: 4.7 µM; Ratio EC50 [6]: 0.2
Cc1cn([C@H]2C[C@H](n3nncc3-c3ccc(-c4ccccc4)cc3)[C@@H](CO)O2)c(=O)[nH]c1=O | 63 | 80 | Activity [2]: inactive
Cc1cn([C@H]2C[C@H](n3nncc3C3(O)c4ccccc4-c4ccccc43)[C@@H](CO)O2)c(=O)[nH]c1=O | 0 | 97 | 
Cc1cn([C@H]2C[C@H](n3nncc3-c3ccccc3)[C@@H](CO)O2)c(=O)[nH]c1=O | 44 | 100 | 
Cc1cn([C@H]2C[C@H](n3nncc3COc3ccc4ccccc4c3)[C@@H](CO)O2)c(=O)[nH]c1=O | 88 | 95 | EC50 [4]: 2400 nM; CC50 (CEM-SS [7]): 70 µM; EC50 [8]: 1900 nM; selectivity ratio [9]: 37; EC50 [5]: > 5 µM; Ratio EC50 [6]: <0.5
Cc1cn([C@H]2C[C@H](n3cc(-c4ccc(-c5ccccc5)cc4)nn3)[C@@H](CO)O2)c(=O)[nH]c1=O | 91 | 88 | 
Cc1cn([C@H]2C[C@H](n3nncc3-c3cc4ccccc4c4ccccc34)[C@@H](CO)O2)c(=O)[nH]c1=O | 100 | 100 | CC50 (CEM-SS [7]): 21 µM; EC50 [8]: 100 nM; selectivity ratio [9]: 210; EC50 [5]: > 5 µM
Cc1cn([C@H]2C[C@H](n3nncc3C3CCCCC3)[C@@H](CO)O2)c(=O)[nH]c1=O | 43 | 88 | Activity [2]: inactive
Cc1cn([C@H]2C[C@H](n3cc(-c4ccc(Cl)c(Cl)c4)nn3)[C@@H](CO)O2)c(=O)[nH]c1=O | 6 | 100 | 
Cc1cn([C@H]2C[C@H](n3cc(C4CCCCC4)nn3)[C@@H](CO)O2)c(=O)[nH]c1=O | 0 | 100 | 
Cc1cn([C@H]2C[C@H](n3cc(-c4ccc(Oc5ccccc5)cc4)nn3)[C@@H](CO)O2)c(=O)[nH]c1=O | 0 | 100 | 
Cc1cn([C@H]2C[C@H](n3nncc3-c3ccc(Cl)c(Cl)c3)[C@@H](CO)O2)c(=O)[nH]c1=O | 31 | 100 | Activity [2]: inactive
Cc1cn([C@H]2C[C@H](n3nncc3-c3ccc(Cl)cc3)[C@@H](CO)O2)c(=O)[nH]c1=O | 23 | 100 | 
Cc1cn([C@H]2C[C@H](n3cc(-c4ccc5ccccc5c4)nn3)[C@@H](CO)O2)c(=O)[nH]c1=O | 33 | 98 | EC50 [4]: 2100 nM; EC50 [5]: 7.2 µM; Ratio EC50 [6]: 0.3
Cc1cn([C@H]2C[C@H](N=[N+]=[N-])[C@@H](COP(=O)(O)OP(=O)(O)OP(=O)(O)O)O2)c(=O)[nH]c1=O |  |  | Activity [10]: Active
COc1ccc2cc(-c3cn([C@H]4C[C@H](n5cc(C)c(=O)[nH]c5=O)O[C@@H]4CO)nn3)ccc2c1 | 35 | 95 | 
Cc1cn([C@H]2C[C@H](n3cc(-c4ccccc4)nn3)[C@@H](CO)O2)c(=O)[nH]c1=O | 24 | 100 | 

SMILES | inhibition at 10 µM [1] [%] | Activity (CEM-SS [3]) [%] | other results
Cc1cn([C@H]2C[C@H](n3nncc3-c3ccnc4ccccc34)[C@@H](CO)O2)c(=O)[nH]c1=O | 74 | 94 | 
Cc1cn([C@H]2C[C@H](n3cc(C4(O)c5ccccc5-c5ccccc54)nn3)[C@@H](CO)O2)c(=O)[nH]c1=O | 11 | 100 | 
Cc1cn([C@H]2C[C@H](n3cc(COc4ccccc4)nn3)[C@@H](CO)O2)c(=O)[nH]c1=O | 7 | 85 | 
Cc1cn([C@H]2C[C@H](n3nncc3-c3ccc4ccccc4c3)[C@@H](CO)O2)c(=O)[nH]c1=O | 37 | 100 | 
Cc1cn([C@H]2C[C@H](n3cc(-c4cccc5ccccc45)nn3)[C@@H](CO)O2)c(=O)[nH]c1=O | 1 | 100 | 
COc1ccc2cc(OCc3cn([C@H]4C[C@H](n5cc(C)c(=O)[nH]c5=O)O[C@@H]4CO)nn3)ccc2c1 | 0 | 100 | 
COc1ccc2cc(-c3cnnn3[C@H]3C[C@H](n4cc(C)c(=O)[nH]c4=O)O[C@@H]3CO)ccc2c1 | 43 | 100 | EC50 [4]: 1800 nM; EC50 [5]: 4.1 µM; Ratio EC50 [6]: 0.4
Cc1cn([C@H]2C[C@H](n3nncc3C3CC3)[C@@H](CO)O2)c(=O)[nH]c1=O | 17 | 100 | 
COc1ccc2ccc(OCc3cnnn3[C@H]3C[C@H](n4cc(C)c(=O)[nH]c4=O)O[C@@H]3CO)cc2c1 | 10 | 99 | 
Cc1cn([C@H]2C[C@H](n3nncc3CO)[C@@H](CO)O2)c(=O)[nH]c1=O | 0 | 100 | 
COC(=O)C(Cc1ccc(OCc2cnnn2[C@H]2C[C@H](n3cc(C)c(=O)[nH]c3=O)O[C@@H]2CO)cc1)NC(=O)OC(C)(C)C (stereo partly drawn) | 17 | 90 | 
Cc1cn([C@H]2C[C@H](n3cc(COc4cccc5ccccc45)nn3)[C@@H](CO)O2)c(=O)[nH]c1=O | 5 | 100 | 
Cc1cn([C@H]2C[C@H](n3cc(C4CC4)nn3)[C@@H](CO)O2)c(=O)[nH]c1=O | 1 | 100 | 
Cc1cn([C@H]2C[C@H](n3cc(-c4ccc5[nH]ccc5c4)nn3)[C@@H](CO)O2)c(=O)[nH]c1=O | 35 | 100 | 
Cc1cn([C@H]2C[C@H](n3nncc3COc3ccccc3)[C@@H](CO)O2)c(=O)[nH]c1=O | 51 | 100 | 
COc1ccc2cc(OCc3cnnn3[C@H]3C[C@H](n4cc(C)c(=O)[nH]c4=O)O[C@@H]3CO)ccc2c1 | 57 | 100 | Activity [2]: inactive
COC(=O)C(Cc1ccc(OCc2cn([C@H]3C[C@H](n4cc(C)c(=O)[nH]c4=O)O[C@@H]3CO)nn2)cc1)NC(=O)OC(C)(C)C (stereo partly drawn) | 0 | 99 | 
Cc1cn([C@H]2C[C@H](n3cc(COc4ccc5ccccc5c4)nn3)[C@@H](CO)O2)c(=O)[nH]c1=O | 0 | 100 | 
Cc1cn([C@H]2C[C@H](n3nncc3-c3ccc(Oc4ccccc4)cc3)[C@@H](CO)O2)c(=O)[nH]c1=O | 67 | 97 | Activity [2]: inactive
Cc1cn([C@H]2C[C@H](n3cc(-c4ccc(Cl)cc4)nn3)[C@@H](CO)O2)c(=O)[nH]c1=O | 0 | 100 | 
COc1ccc2ccc(OCc3cn([C@H]4C[C@H](n5cc(C)c(=O)[nH]c5=O)O[C@@H]4CO)nn3)cc2c1 | 0 | 100 | 
